Measured values taken from ChEMBL document CHEMBL1275350, “First in class, potent, and orally bioavailable NADPH oxidase isoform 4 (Nox4) inhibitors for the treatment of idiopathic pulmonary fibrosis” (J Med Chem, 2010).

Legend:
[1] = biological target: T1, NADPH oxidase 4 (Homo sapiens, UniProt Q9NPH5); experiment: Inhibition of human NOX4 overexpressed in T-REx-293 cell membrane assessed as ROS production by cell free assay in presence of NADPH; settings: in the assay text read “T-REx-293 cell membrane” for “human PMN cell membrane”
T1 sequence (Q9NPH5 whole entry): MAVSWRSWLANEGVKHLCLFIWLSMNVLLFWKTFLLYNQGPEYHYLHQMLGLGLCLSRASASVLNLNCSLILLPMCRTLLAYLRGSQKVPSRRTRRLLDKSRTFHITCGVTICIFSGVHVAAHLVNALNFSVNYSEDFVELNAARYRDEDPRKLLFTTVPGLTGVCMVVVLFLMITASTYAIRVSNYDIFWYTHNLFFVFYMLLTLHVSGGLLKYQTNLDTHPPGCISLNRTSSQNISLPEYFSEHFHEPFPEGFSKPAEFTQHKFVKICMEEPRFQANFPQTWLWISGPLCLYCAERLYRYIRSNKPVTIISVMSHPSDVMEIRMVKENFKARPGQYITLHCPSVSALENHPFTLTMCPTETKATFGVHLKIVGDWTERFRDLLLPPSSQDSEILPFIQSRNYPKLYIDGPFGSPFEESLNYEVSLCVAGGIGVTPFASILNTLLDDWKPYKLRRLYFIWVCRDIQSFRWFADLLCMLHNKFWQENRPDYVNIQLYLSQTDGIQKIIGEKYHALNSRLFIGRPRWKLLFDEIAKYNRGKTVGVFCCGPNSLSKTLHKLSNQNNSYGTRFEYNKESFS
Outline: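 hNOX4 T-REx-293 cells induced with tetracycline (1 μg/mL, 24 h), sonicated in sucrose/NaCl/EGTA PBS buffer pH 7.4, membranes taken from a sucrose gradient. NADPH-triggered ROS measured by Amplex Red/HRP in PBS, with compound at 1 nM–100 μM, 20 min at 37 °C. Ki by Cheng-Prusoff from ≥3 triplicate experiments.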

[2] = Intrinsic clearance in Sprague-Dawley rat liver microsomes assessed per mg of protein at 0.5 uM; format: ADME, Microsome
Outline: (§1)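 Phase I stability assay in pooled liver microsomes (human: male and female; rat: male Sprague-Dawley). Microsomes at 0.5 mg/mL final in 0.1 M phosphate pH 7.4. Compound 0.5 μM final, 0.25% DMSO. Preincubated at 37 °C, reaction started with 1 mM NADPH. Sampled at 0, 5, 15, 30 and 45 min, with a 45 min minus-NADPH control. Methanol quench with internal standard, LC/MS-MS, intrinsic clearance calculated.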

[3] = Clearance in Sprague-Dawley rat at 10 mg/kg, po; format: ADME, organism-based; parameters: dose 10 mg/kg, route oral; settings: in vivo
Outline: (§2)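 Parallel design with six male rats: three given 5 mg/kg iv in EDPW (10% EtOH, 10% DMA, 30% PG, 50% water), three given 10 mg/kg orally in aqueous 0.5% CMC with 0.25% Tween 20. Carotid cannula blood sampled up to 24 h. Plasma levels by LC/MS/MS (LLOQ 1.00 ng/mL). Noncompartmental analysis.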

[4] = Oral bioavailability in Sprague-Dawley rat at 10 mg/kg; format: ADME, organism-based; settings: in vivo
Outline: (§3)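 Parallel design in male rats, three per group. Group 1: 5 mg/kg iv in EDPW (10% EtOH, 10% DMA, 30% PG, 50% water). Group 2: 10 mg/kg oral in aqueous 0.5% CMC with 0.25% Tween 20. Carotid cannula blood drawn up to 24 h. Plasma measured by LC/MS/MS (LLOQ 1.00 ng/mL), noncompartmental analysis.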

[5] = Tmax in Sprague-Dawley rat at 10 mg/kg, po; format: ADME, organism-based; parameters: dose 10 mg/kg, route oral; settings: in vivo; outline: as §3
[6] = Clearance in Sprague-Dawley rat at 5 mg/kg, iv; format: ADME, organism-based; parameters: dose 5 mg/kg, route intravenous; settings: in vivo; outline: as §2
[7] = Cmax in Sprague-Dawley rat at 5 mg/kg, iv; format: ADME, organism-based; parameters: dose 5 mg/kg, route intravenous; settings: in vivo; outline: as §2
[8] = AUC (infinity) in Sprague-Dawley rat at 10 mg/kg, po; format: ADME, organism-based; parameters: time infinity, dose 10 mg/kg, route oral; settings: plasma; outline: as §2
[9] = Intrinsic clearance in human liver microsomes assessed as per mg of protein at 0.5 uM; format: ADME, Microsome; outline: as §1
[10] = AUC (infinity) in Sprague-Dawley rat at 5 mg/kg, iv; format: ADME, organism-based; parameters: time infinity, dose 5 mg/kg, route intravenous; settings: plasma; outline: as §2
[11] = Cmax in Sprague-Dawley rat at 10 mg/kg, po; format: ADME, organism-based; parameters: dose 10 mg/kg, route oral; settings: in vivo; outline: as §2
[12] = Half life in Sprague-Dawley rat at 10 mg/kg, po; format: ADME, organism-based; parameters: dose 10 mg/kg, route oral; settings: in vivo; outline: as §2
[13] = Permeability across human Caco-2 cell membrane at 10 uM after 2 hrs; format: ADME, cell-based
Outline: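 Caco-2 monolayers grown 20 days in DMEM, used when TEER >800 Ω·cm2. Dosed at 10 μM final in HBSS pH 6.5 with 1% DMSO, apical-to-basolateral and basolateral-to-apical. Incubated 2 h at 37 °C, both compartments sampled, LC-MS/MS with five-point calibration. Papp = (dQ/dt)/(C0A).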

[14] = Volume of distribution at steady state in Sprague-Dawley rat at 5 mg/kg, iv; format: ADME, organism-based; parameters: dose 5 mg/kg, route intravenous; settings: in vivo, read-out: Vdss; outline: as §3

SMILES | Ki [1] [nM] | other results
Cc1c2c(=O)n(-c3cccc(C#N)c3)[nH]c2cc(=O)n1C | 293 | –
Cc1c2c(=O)n(C)[nH]c2cc(=O)n1C | 2180 | –
CCOCCCn1c(C)c2c(=O)n(-c3ccccc3Cl)n(Cc3ccccn3)c2cc1=O | > 30000 | –
Cc1c2c(=O)n(-c3ccccc3Cl)[nH]c2cc(=O)n1Cc1cccc(N2CCOCC2)n1 | 236 | microsomal CLint at 0.5 µM [2]: 71.6 µL/min/mg
Cc1c2c(=O)n(-c3nc4ccccc4s3)n(Cc3ccccn3)c2cc(=O)n1CC1CCOC1 (stereo not given) | > 30000 | –
Cc1c2c(=O)n(-c3ccccc3)[nH]c2cc(=O)n1CCc1ccccc1 | 5230 | –
Cc1c2c(=O)n(-c3ccccc3Cl)[nH]c2cc(=O)n1CCCO | 565 | –
Cc1c2c(=O)n(CCc3ccccc3)[nH]c2cc(=O)n1Cc1ccccn1 | 334 | –
COCCn1c(COc2ccc(F)cc2)c2c(=O)n(CCN3CCOCC3)[nH]c2cc1=O | 153 | CL/F [3]: 1610 mL/min/kg; bioavailability [4]: 6%; Tmax [5]: 0.25 h; clearance [6]: 109 mL/min/kg; Cmax [7]: 4640 ng/mL; AUC(0-inf) [8]: 109 ng·h/mL; microsomal CLint at 0.5 µM [2]: 45.3 µL/min/mg; microsomal CLint at 0.5 µM [9]: 45.1 µL/min/mg; AUC(0-inf) [10]: 822 ng·h/mL; Cmax [11]: 132 ng/mL; half-life [12]: 2.35 h; Papp at 2 h, 10 µM [13]: 1.4 ×10⁻⁶ cm/s; Vd [14]: 2.95 L/kg
CC(=O)n1c2cc(=O)n(Cc3cccnc3)c(C)c2c(=O)n1-c1ccccc1C | 398 | –
Cc1c2c(=O)n(-c3nc4ccccc4s3)n(Cc3ccccc3)c2cc(=O)n1CC1CCCO1 (stereo not given) | > 30000 | –
Cc1c2c(=O)n(-c3nc(-c4ccccc4)cs3)[nH]c2cc(=O)n1C | 1950 | –
COc1cccc(N2CCN(Cc3c4c(=O)n(-c5ccccc5Cl)[nH]c4cc(=O)n3C)CC2)c1 | 65 | microsomal CLint at 0.5 µM [2]: 121 µL/min/mg; microsomal CLint at 0.5 µM [9]: 57.9 µL/min/mg
Cc1c2c(=O)n(-c3ccnc4cc(Cl)ccc34)[nH]c2cc(=O)n1Cc1ccccn1 | 458 | –
Cn1c(COCc2ccccc2Cl)c2c(=O)n(-c3ccccc3Cl)[nH]c2cc1=O | 82 | microsomal CLint at 0.5 µM [2]: 210 µL/min/mg; microsomal CLint at 0.5 µM [9]: 212 µL/min/mg; Papp at 2 h, 10 µM [13]: 62.6 ×10⁻⁶ cm/s
Cc1c2c(=O)n(Cc3ccc(F)cc3Cl)[nH]c2cc(=O)n1Cc1ccccn1 | 342 | –
Cc1c2c(=O)n(-c3ccc4nncn4n3)[nH]c2cc(=O)n1Cc1cccc(Oc2ccccc2)c1 | > 30000 | –
Cc1c2c(=O)n(-c3nc4ccccc4s3)[nH]c2cc(=O)n1N1CCOCC1 | 1210 | –
Cc1c2c(=O)n(Cc3ccc(Cl)cc3)[nH]c2cc(=O)n1Cc1ccccn1 | 259 | –
Cc1c2c(=O)n(-c3ccc(F)cc3Cl)[nH]c2cc(=O)n1C | 213 | –
Cc1c2c(=O)n(-c3ccccc3Cl)[nH]c2cc(=O)n1CC1CCCCC1 | 520 | –
Cc1c2c(=O)n(CCN3CCOCC3)[nH]c2cc(=O)n1Cc1ccccn1 | 445 | –
Cc1c2c(=O)n(C)[nH]c2cc(=O)n1Cc1ccccn1 | 387 | –
Cc1c2c(=O)n(-c3ccccc3)n(Cc3ccccc3Cl)c2cc(=O)n1CCCN1CCCC1=O | > 30000 | –
Cc1c2c(=O)n(-c3ccc(F)cc3Cl)[nH]c2cc(=O)n1Cc1ccccn1 | 235 | microsomal CLint at 0.5 µM [2]: 84.2 µL/min/mg; microsomal CLint at 0.5 µM [9]: 37.6 µL/min/mg; Papp at 2 h, 10 µM [13]: 13.4 ×10⁻⁶ cm/s
Cc1c2c(=O)n(-c3nc4ccccc4s3)[nH]c2cc(=O)n1CCc1c[nH]cn1 | 4730 | –
Cc1c2c(=O)n(CCOc3ccc(Cl)cc3)[nH]c2cc(=O)n1Cc1ccccn1 | 326 | –
Cc1c2c(=O)n(Cc3ccccc3)[nH]c2cc(=O)n1Cc1ccccn1 | 463 | –

SMILES | Ki [1] [nM] | other results
Cc1c2c(=O)n(-c3ccccc3Cl)[nH]c2cc(=O)n1CCN(C)C | 235 | –
COc1cccc(CC(=O)n2c3cc(=O)n(Cc4cccnc4)c(C)c3c(=O)n2-c2ccccc2)c1 | 285 | –
COCCn1[nH]c2cc(=O)n(Cc3ccccn3)c(C)c2c1=O | 313 | –
Cc1c2c(=O)n(-c3nc4ccccc4s3)n(Cc3ccccc3Cl)c2cc(=O)n1N1CCOCC1 | > 30000 | –
CN(Cc1c2c(=O)n(-c3ccccc3Cl)[nH]c2cc(=O)n1CCc1ccccn1)c1ccccc1 | 172 | –
Cc1c2c(=O)n(-c3ccc(OCc4ccccc4)cc3)[nH]c2cc(=O)n1C | 3060 | –
Cc1c2c(=O)n(-c3nc4ccccc4s3)[nH]c2cc(=O)n1CCc1c[nH]c2ccccc12 | 1840 | –
Cc1c2c(=O)n(-c3cccc(Cl)c3)[nH]c2cc(=O)n1C | 340 | microsomal CLint at 0.5 µM [2]: 163 µL/min/mg
Cc1c2c(=O)n(-c3ccccc3Cl)[nH]c2cc(=O)n1Cc1ccc(CN2CCN(C)CC2)cc1 | 515 | –
Cc1c2c(=O)n(-c3ccccc3)[nH]c2cc(=O)n1Cc1ccc2c(c1)OCO2 | 5440 | –
Cc1c2c(=O)n(-c3ccccc3F)[nH]c2cc(=O)n1C | 308 | –
CC(=O)n1c2cc(=O)n(Cc3cccnc3)c(C)c2c(=O)n1-c1ccccc1Cl | 240 | –
Cc1c2c(=O)n(Cc3cc(Cl)ccc3Cl)[nH]c2cc(=O)n1Cc1ccccn1 | 218 | –
Cc1c2c(=O)n(-c3ccc(S(=O)(=O)N4CCN(C)CC4)cn3)[nH]c2cc(=O)n1C | 1420 | –
Cc1c2c(=O)n(-c3ccccc3)n(Cc3ccc(F)cc3)c2cc(=O)n1CCc1c[nH]c2ccccc12 | > 30000 | –
CC(=O)n1c2cc(=O)n(Cc3cccnc3)c(C)c2c(=O)n1-c1ccccc1 | 409 | –
Cn1c(-c2ccccc2F)c2c(=O)n(-c3ccccc3Cl)[nH]c2cc1=O | 128 | –
Cc1c2c(=O)n(-c3ccccc3)[nH]c2cc(=O)n1Cc1ccco1 | 9490 | –
Cc1c2c(=O)n(-c3ccccc3Cl)[nH]c2cc(=O)n1NC(=O)COc1ccc(F)cc1 | 218 | –
Cc1c2c(=O)n(-c3nc4ccccc4s3)[nH]c2cc(=O)n1Cc1ccc(C(=O)O)cc1 | 4220 | –
CC(=O)Nc1cccc(-n2[nH]c3cc(=O)n(C)c(C)c3c2=O)c1 | 328 | –
Cc1c2c(=O)n(-c3ccccc3Cl)[nH]c2cc(=O)n1Cc1ccc(S(N)(=O)=O)cc1 | 259 | –
Cc1c2c(=O)n(-c3ccccc3Cl)[nH]c2cc(=O)n1C | 215 | microsomal CLint at 0.5 µM [2]: 49.3 µL/min/mg
Cc1c2c(=O)n(-c3ccc(F)cc3)[nH]c2cc(=O)n1Cc1ccccc1 | 878 | –
Cc1c2c(=O)n(-c3ccccc3Cl)[nH]c2cc(=O)n1CC#Cc1ccccc1 | 158 | microsomal CLint at 0.5 µM [2]: 178 µL/min/mg
Cc1c2c(=O)n(-c3ccccc3Cl)[nH]c2cc(=O)n1CCCC(=O)N1CCN(C)CC1 | 428 | –
Cc1ccccc1-n1[nH]c2cc(=O)n(Cc3ccccn3)c(C)c2c1=O | 173 | –
